# In the library only some 1.1% were active in any assay of this set; here they are far more common.
# FXIa inh 1536: factor XIa (human) inhibition | AID 798 | inhibition, % at 5 µM | P03951 | purified FXIa, Boc-Glu-Ala-Arg-AMC fluorogenic substrate | actives 0.14% (n = 220,000);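 active = inhibition of at least 40%; inactive = inhibition below 40%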;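 note: fluorescence of freed AMC excited at 355 nm; 0% = enzyme without compound and 100% = no enzyme blank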
# Tb hexokinase: blocks Trypanosoma brucei hexokinase 1 activity. inhibition, % at 10 µM. actives 0.11% (n = 220,000). recombinant TbHK1, G6PDH-coupled NADH A340;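 active = inhibition of 50% or more in the single-dose primary screen; inactive = inhibition below 50%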
# hK5 inh: inhibitors of human kallikrein 5 | actives 0.59% (n = 210,000) | Q9Y337 | recombinant hK5, fluorogenic AMC substrate cleavage | inhibition, % at 5 µM | AID 873;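 active = inhibition of 40% or more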;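 note: 0% = enzyme controls without compound and 100% = no-enzyme blanks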
# Target sequence (Q9Y337 67-293 limits assumed): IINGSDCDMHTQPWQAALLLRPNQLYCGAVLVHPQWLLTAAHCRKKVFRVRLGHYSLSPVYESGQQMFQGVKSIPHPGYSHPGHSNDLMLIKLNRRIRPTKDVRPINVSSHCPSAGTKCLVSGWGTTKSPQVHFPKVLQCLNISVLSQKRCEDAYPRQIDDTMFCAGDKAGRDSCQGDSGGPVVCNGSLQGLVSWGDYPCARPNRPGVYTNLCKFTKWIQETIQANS
# FXIIa inh 1536: blocks human coagulation factor XIIa protease activity; P00748; purified FXIIa, Boc-QGR-AMC fluorogenic substrate, 2 h; inhibition, % at 5 µM; actives 0.3% (n = 220,000); AID 800; in the data active = inhibition above about 40%;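 note: 0% = enzyme with no compound and 100% = blank without enzyme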
# Thrombin inh: blocks human thrombin protease activity. actives 0.26% (n = 220,000). inhibition, % at 5 µM. AID 1046. alpha-thrombin, Boc-VPR-AMC fluorogenic substrate cleavage;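 active = inhibition at or above 40%; inactive = inhibition below 40%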;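 note: 0% = enzyme with no compound and 100% = wells without enzyme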
#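 Material: human alpha-thrombin protein. Incubation: reaction at ambient temperature. Technique: fluorescence of released AMC, ex 355 nm, em 460 nm. Control set: no-compound enzyme wells and no-enzyme blanks. Also added: Boc-VPR-AMC substrate, 15 µM final. Buffer or medium: pH 7.5 Tris (50 mM) with NaCl 150 mM, Tween 20 0.05%.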
# Starred values were filed as active, the others as inactive; . = no result shown.
SMILES,FXIa inh 1536,Tb hexokinase,hK5 inh,FXIIa inh 1536,Thrombin inh
O=C(/C=C/c1ccccc1)Nc1ccc(Cl)cn1,-8,-9,-12,-3,-2
CN(C)c1ccc(N=Nc2ccccc2C(=O)OCC(=O)NCC2CCCCC2)cc1,7,39,48*,21,11
CCc1cc2c(=O)[nH]c(Cc3ccccc3)nc2s1,-3,-9,-18,13,5
CCCCCCCCCCCCOC1OC(CO)C(O)C(O)C1NC(C)=O (centres undefined),6,1,-10,11,-4
CCN(CC(=O)Nc1ccc(OC)c(Cl)c1)CC(=O)NC(C)C,-1,3,6,13,2
CCCn1nnnc1NC(=O)COc1ccc(Cl)c(C)c1,31,9,-19,15,-4
CCOC(=O)C[n+]1c(C)sc2ccc(OC)cc21,9,-1,-10,43*,1
Cc1ccnn1C(C)C(=O)O (centres undefined),-1,3,4,7,1
O=C(COC(=O)CCC(=O)c1cccs1)Nc1ncc(Cl)cc1Cl,6,3,1,-1,24
Cc1nnc(NC(=O)Oc2ccccc2)s1,-7,48,-30,-2,-7
CCC(=O)n1nc(-c2ccccc2)nc1NCc1ccccc1,0,-4,-4,9,.
Cc1ccc2nc(N(CCCN(C)C)C(=O)c3sc4ccccc4c3Cl)sc2c1,1,14,-5,7,-1
COc1ccc(C(C)NC(=O)c2ccccc2Cl)cc1OC (centres undefined),-1,0,-12,0,-3
O=C1CC(N2CCC(c3nc4ccccc4o3)CC2)C(=O)N1c1ccc(Cl)c(C(F)(F)F)c1 (centres undefined),42*,-7,-21,-8,-4
O=C1CC(c2cccs2)c2cc3c(cc2N1)OCO3 (centres undefined),1,4,46*,17,0
CCOc1cc(/C=N/Nc2nc(Nc3ccccc3)nc(N3CCCCC3)n2)ccc1OCC(=O)O,24,-20,45*,19,-9
c1ccc(-c2csc3ncnc(NCC4COc5ccccc5O4)c23)cc1 (centres undefined),17,7,57*,41*,18
COc1cccc(NC(=S)Nc2ccc(Br)cc2Cl)c1,36,-1,39,41*,51*
CN(C)c1ccc(C(=O)NN2C(=O)c3ccccc3C2=O)cc1,0,-3,-4,99*,-1
CC(=O)Nc1cccc(C(=O)OCc2ccccc2)c1,29,1,82*,16,11
O=C(NCc1ccccc1)c1cccnc1N1CCOCC1,2,-11,72*,-8,10
CCOc1ncccc1C(=O)OCC(=O)Nc1ccc(C(C)C)cc1,-4,-3,-8,6,-14
COc1ccc(N2C(=O)CC(Nc3cccc([N+](=O)[O-])c3)C2=O)cc1 (centres undefined),18,-3,42*,44*,17
Cc1cc(NC(=O)COc2ccccc2C)no1,-1,2,2,12,-6
c1ccc(CSc2ncnc3sccc23)cc1,25,6,42*,37,37
SMILES,FXIa inh 1536,Tb hexokinase,hK5 inh,FXIIa inh 1536,Thrombin inh
Cc1cccc(NC(=O)C2CC(=O)N(c3ccccc3)C2)c1C (centres undefined),-6,3,-3,4,-4
O=C(COC(=O)C12CC3CC(CC(O)(C3)C1)C2)N1CCN(S(=O)(=O)c2ccc(Cl)cc2)CC1,3,1,-24,12,2
COc1cc(NC(=O)c2ccco2)c(OC)cc1NC(=O)Nc1cccc(Cl)c1,5,-4,46*,7,18
COc1ccccc1N1CCN(CC(=O)Nc2c(C)n(C)n(-c3ccccc3)c2=O)CC1,0,-3,0,6,-2
Cc1occc1C(=O)N/N=C/c1ccc(Br)s1,17,-42,49*,34,28
CC(/C=N/NC(=O)c1cc(C(C)C)[nH]n1)=C\c1ccccc1,4,-10,29,-5,46*
Cn1c(Cl)nc2c1c(=O)n(Cc1cccc(Br)c1)c(=O)n2C,14,-3,34,12,104*
CC(=O)NC1C(=O)N(C)c2ccc(Br)cc21 (centres undefined),16,-3,45*,21,15
O=C(COC(=O)c1ccc(O)cc1)NCCCc1ccccc1,28,6,23,43*,91*
O=C(OCC(=O)N1CCCc2ccccc21)c1cccc(S(=O)(=O)N2CCc3ccccc32)c1,-8,1,-6,-2,5
CSc1nc(-c2ccccc2)nn1S(=O)(=O)c1ccc(Cl)cc1,-19,-8,10,14,1
Nc1nc(CCl)nc(Nc2ccc3ccccc3c2)n1,32,-17,61*,18,1
Clc1ccccc1OCc1nc(-c2ccccn2)no1,3,3,48*,1,2
Clc1ccc(Oc2nc3c(Cl)cccc3s2)cc1Cl,-1,-14,-1,3,-4
CCCOc1ccc(N2CC(C(=O)Nc3ccccc3F)CC2=O)cc1 (centres undefined),14,-1,-11,20,-8
Cc1ccc(CNC(=O)c2cc3c(s2)CN(Cc2ccccc2)C3)cc1,-6,2,-12,1,0
COc1cccc(NC(=S)N(CCCN2CCCC2)Cc2ccco2)c1,-1,3,3,10,95*
Cn1c(SCC(=O)N2CCc3ccccc3C2)nnc1-c1cccs1,19,0,43*,22,18
Fc1ccccc1N1CCN(Cc2nc(-c3ccc(Cl)cc3Cl)no2)CC1,22,6,56*,33,25
CCc1ccc(N2CC(C(=O)Nc3ccccc3F)CC2=O)cc1 (centres undefined),4,4,87*,10,104*
CC(C)c1ccc(-c2c(C#N)c(N)nc(SCC(=O)N3CCCCCC3)c2C#N)cc1,-6,-8,-2,5,41*
CC(C)C1Cc2c(C#N)c(N)n(C)c(=S)c2CO1 (centres undefined),6,-5,53*,17,18
O=C(COc1cc(Cl)c(Cl)cc1Cl)Nc1ccc([N+](=O)[O-])cc1Cl,-14,4,31,3,-6
COc1ccc(CN2C(=O)c3cccnc3C2Nc2cc(Cl)ccc2OC)cc1 (centres undefined),5,-11,46*,14,5
COc1ccc(C(=O)n2nc(-c3ccc(OC)cc3)nc2N)cc1,1,5,7,40,-6
CC(=O)Nc1ccc(S(=O)(=O)NNC(=O)COc2ccc(C)cc2)cc1,10,-8,-5,8,2
CCN1C(=O)N(S(=O)(=O)c2ccc(C)cc2)[C@@H](c2ccccc2)C(C(=O)OC)=C1C,3,-2,5,10,2

# Screening results: PubChem, several laboratories
